Measured values published in ChEMBL document CHEMBL3124872, “Discovery and early development of TMC647055, a non-nucleoside inhibitor of the hepatitis C virus NS5B polymerase” (J Med Chem, 2014).
Active and inactive are the calls of the source. The calls are words filed in the database; no cut-off is given here.

What was measured:
Hepatitis C virus [1] = test: Antiviral activity against Hepatitis C virus genotype 1b infected in human HuH7 cells after 72 hrs by luciferase reporter gene assay in presence of 40% human plasma relative to control; assay type: functional, Hepacivirus hominis, Huh-7
[2] = Binding affinity to His6-tagged Hepatitis C virus Con 1b NS5B delta21 RNA dependent RNA polymerase expressed in Escherichia coli Rosetta 2 (DE3) by surface plasmon resonance analysis; set-up: species or system Hepatitis C virus (isolate Con1)
Summary of the method: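 Surface plasmon resonance binding to NS5B polymerase of the stated genotype; association and dissociation rate constants measured, from which Kd and residence half-life were derived; median Kd reported.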

[3] = Cytotoxicity against human MT4 cells; assay type: cell-based
[4] = Cytotoxicity against human HuH7 cells; assay type: cell-based, Huh-7
Hepatitis C virus [5] = test: Antiviral activity against Hepatitis C virus genotype 1b infected in human HuH7 cells after 72 hrs by luciferase reporter gene assay; assay type: functional, organism-based, Hepacivirus hominis; details: Huh-7, 72 h
[6] = Drug uptake in Sprague-Dawley rat liver at 10 mg/kg, po after 7 hrs; assay type: ADME, organism-based; set-up: dose 10 mg/kg, route oral; details: read-out: Drug uptake
[7] = Ratio of drug level in liver to plasma in Sprague-Dawley rat at 10 mg/kg, po after 7 hrs; assay type: ADME, organism-based; set-up: dose 10 mg/kg, route oral
[8] = Oral bioavailability in Sprague-Dawley rat at 10 mg/kg; assay type: ADME, organism-based; details: in vivo
[9] = Drug metabolism in human liver microsomes at 5 uM after 15 mins; assay type: ADME; details: read-out: Drug metabolism
Summary of the method: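 Stability in human liver microsomes: test compound at 5 μM, incubated 15 min; reported as percentage of compound metabolized.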

[10] = Plasma clearance in Sprague-Dawley rat at 2 mg/kg, iv and 10 mg/kg, po; assay type: ADME, organism-based
[11] = Drug metabolism in rat liver microsomes after 15 mins; assay type: ADME; details: read-out: Drug metabolism
Hepatitis C virus [12] = test: Antiviral activity against Hepatitis C virus genotype 1b infected in human HuH7 assessed as suppression of formation of resistant colonies at 0.2 uM preincubated for 2 weeks followed by 3 week rebound phase by RT-PCR analysis; assay type: functional, organism-based; details: Hepacivirus hominis, Huh-7
Summary of the method: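 Colony formation test in Huh7-Luc replicon cells incubated for 2−3 weeks with inhibitor alone (0.20 μM), scored for formation of resistant colonies.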

Hepatitis C virus [13] = test: Antiviral activity against Hepatitis C virus genotype 1b infected in human assessed as reduction in plasma HCV RNA level administered for 10 days measured on day 11; assay type: functional, organism-based; details: Hepacivirus hominis
Summary of the method: (§1)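 HCV genotype 1a- and 1b-infected patients received oral 1000 mg b.i.d. together with an NS3/4A protease inhibitor at 150 mg q.d. for 10 days. The read-out was the median decrease in plasma HCV RNA (log10 IU/mL) at day 11.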

Hepatitis C virus [14] = test: Antiviral activity against Hepatitis C virus genotype 1b infected in human HuH7 assessed as clearance of replicon cells at 0.25 uM preincubated for 2 weeks followed by 3 week rebound phase by RT-PCR analysis; assay type: functional, organism-based; details: Hepacivirus hominis, Huh-7
Summary of the method: (§2)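 Huh7-Luc replicon cells incubated 14 days with compound alone or in combination, followed by a 3-week rebound phase without inhibitor; replicon RNA followed for clearance and rebound.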

Hepatitis C virus [15] = test: Antiviral activity against Hepatitis C virus genotype 1b infected in human HuH7 assessed as rebound of replicon RNA at 0.25 uM preincubated for 2 weeks followed by 3 week rebound phase by RT-PCR analysis; assay type: functional, organism-based; details: Hepacivirus hominis, Huh-7; summary of the method: as §2
Hepatitis C virus [16] = test: Antiviral activity against Hepatitis C virus genotype 1a infected in human assessed as reduction in plasma HCV RNA level administered for 10 days measured on day 11; assay type: functional, organism-based; details: Hepacivirus hominis, subtype 1a; summary of the method: as §1

Row | Compound | fold change (FC) (Hepatitis C virus [1]) | Kd [2] | CC50 [3] | CC50 [4] | further results
1 | COc1ccc2c(c1)C=C1Cn3c-2c(C2CCCCC2)c2ccc(cc23)C(=O)NS(=O)(=O)N(C)CCCCCCN(C)C1=O | 10 | 0.0008 µM | > 25 µM | > 25 µM | 
2 | COc1ccc2c(c1)C=C1Cn3c-2c(C2CCCCC2)c2ccc(cc23)C(=O)NS(=O)(=O)N(C)CCCCN(C)C1=O |  |  | > 25 µM | > 25 µM | EC50 (Hepatitis C virus [5]): 0.075 µM
3 | COc1ccc2c(c1)C=C1Cn3c-2c(C2CCCCC2)c2ccc(cc23)C(=O)NS(=O)(=O)N(C)CCCN(C)C1=O | 10 | 0.007 µM | > 25 µM | > 25 µM | 
4 | COc1ccc2c(c1)C=C1Cn3c-2c(C2CCCCC2)c2ccc(cc23)C(=O)NS(=O)(=O)N(C)CCCCCNC1=O | 10 | 0.0009 µM | > 25 µM | > 25 µM | concentration at 7 h [6]: 6320 ng/g
5 | COc1ccc2c(c1)C=C1Cn3c-2c(C2CCCCC2)c2ccc(cc23)C(=O)NS(=O)(=O)N(C)CCN(C)CCNC1=O | 10 |  | > 25 µM | > 25 µM | 
6 | COc1ccc2c(c1)C=C1Cn3c-2c(C2CCCCC2)c2ccc(cc23)C(=O)NS(=O)(=O)N2CCN(CCNC1=O)CC2 | 10 | 0.025 µM | > 25 µM | > 25 µM | 
7 | CN1CCOCCN(C)S(=O)(=O)NC(=O)c2ccc3c(C4CCCCC4)c4n(c3c2)CC(=Cc2cc(Cl)ccc2-4)C1=O | 10 | 0.0015 µM | > 25 µM | > 25 µM | 
8 | CN1CCOCCN(C)S(=O)(=O)NC(=O)c2ccc3c(C4CCCCC4)c4n(c3c2)CC(=Cc2cc(F)ccc2-4)C1=O | 10 |  | > 25 µM | > 25 µM | concentration at 7 h [6]: 6560 ng/g
9 | COc1ccc2c(c1)C=C1Cn3c-2c(C2CCCCC2)c2ccc(cc23)C(=O)NS(=O)(=O)N(C)CCCCNC1=O | 10 | 0.0071 µM | > 25 µM | > 25 µM | 
10 | COc1ccc2c(c1)C=C1Cn3c-2c(C2CCCCC2)c2ccc(cc23)C(=O)NS(=O)(=O)NCCCCN(C)C1=O | 10 | 0.015 µM | > 25 µM | > 25 µM | 
11 | COc1ccc2c(c1)C=C1Cn3c-2c(C2CCCCC2)c2ccc(cc23)C(=O)NS(=O)(=O)N(C)CCN2CCN(CC2)C1=O | 10 |  | > 25 µM | > 25 µM | concentration at 7 h [6]: 299 ng/g
12 | COc1ccc2c(c1)C[C@@H]1Cn3c-2c(C2CCCCC2)c2ccc(cc23)C(=O)NS(=O)(=O)N(C)CCOCCN(C)C1=O | 10 |  | > 25 µM | > 25 µM | concentration at 7 h [6]: 898 ng/g
13 | COc1ccc2c(c1)C[C@H]1Cn3c-2c(C2CCCCC2)c2ccc(cc23)C(=O)NS(=O)(=O)N(C)CCOCCN(C)C1=O | 10 |  | > 25 µM | > 25 µM | 
14 | COc1ccc2c(c1)[C@@H]1C[C@]13Cn1c-2c(C2CCCCC2)c2ccc(cc21)C(=O)NS(=O)(=O)N(C)CCOCCN(C)C3=O | 10 |  | > 25 µM | > 25 µM | Kp at 7 h [7]: 38; bioavailability [8]: 51%; metabolised at 0.25 h, 5 µM [9]: 95%; clearance [10]: 86.7 mL/min/kg; metabolised at 0.25 h [11]: 70%; concentration at 7 h [6]: 3200 ng/g; EC50 (Hepatitis C virus [5]): 0.04 µM
15 | COc1ccc2c(c1)C=C1CN(C)CCCCN(C)S(=O)(=O)NC(=O)c3ccc4c(C5CCCCC5)c-2n(c4c3)C1 | 10 |  | > 25 µM | > 25 µM | EC50 (Hepatitis C virus [5]): 2.34 µM
16 | COc1ccc2c(c1)[C@H]1C[C@@]13Cn1c-2c(C2CCCCC2)c2ccc(cc21)C(=O)NS(=O)(=O)N(C)CCOCCN(C)C3=O | 10 |  | > 25 µM | > 25 µM | EC50 (Hepatitis C virus [5]): 0.8 µM
17 | COc1ccc2c(O[C@@H]3C[C@H]4C(=O)N[C@]5(C(=O)NS(=O)(=O)C6CC6)C[C@H]5/C=C\CCCCN(C)C(=O)[C@@H]4C3)cc(-c3nc(C(C)C)cs3)nc2c1C |  |  |  |  | Activity (Hepatitis C virus [12]): inactive; Activity (Hepatitis C virus [13]): Active; Activity (Hepatitis C virus [14]): inactive; Activity (Hepatitis C virus [15]): inactive; Activity (Hepatitis C virus [16]): Active
